Data reported in ChEMBL document CHEMBL4513216, “Probing the Open Global Health Chemical Diversity Library for Multistage-Active Starting Points for Next-Generation Antimalarials” (ACS Infect Dis, 2020).

Assay: Toxicity liver stage against HepG2, at 10uM
Assay type: cell-based
Parameters: test concentration 10 uM, cell line HepG2-A16-CD81EGFP
Conditions: human, HepG2-A16-CD81EGFP cells; read-out: INHIBITION
Method in brief: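 Uninfected HepG2-A16-CD81EGFP cells, 3 × 10^3 per well, 1536-well, plated on prespotted compound at 10 μM final, parasite-free screening media added to match infected plates; puromycin 10 μM positive, DMSO 0.5% negative; run in parallel with 48 h PbLuc assay at 37 °C, 5% CO2; viability by CellTiter-Glo luminescence, normalized to controls.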

Row | SMILES | cytotoxicity at 10 µM [%]
1 | CC[C@@]1(O)CCN(C(=O)c2ccc(-c3ccco3)cc2)C[C@H]1O | 3.75
2 | CC(C(=O)NCc1ccnc(N2CCN(C)CC2)c1)n1cccn1 (configuration not stated) | -10.2
3 | CCc1ccc(CN(Cc2ccco2)C(C)C(C)C)nc1 (configuration not stated) | -13.5
4 | CN1CCC(NC(=O)NCc2csc(Br)c2)CC1 | -8.92
5 | CNc1nc2c(s1)C(=O)CN(C(=O)NCc1ccccc1)C2 | 24.4
6 | Cc1ccccc1CN(Cc1ccccn1)C(=O)CN(C)C(C)C | -0.675
7 | COCCCNC(=O)Nc1ccc(F)c(C(N)=O)c1 | -12.9
8 | O=C(CCNS(=O)(=O)c1cccnc1)N1CCOC(c2ccccc2)C1 (configuration not stated) | 5.11
9 | O=C(O)c1ccccc1-c1cnc(CNC(=O)C2CCOCC2)nc1 | -3.99
10 | CSCC(=O)NS(=O)(=O)c1ccc2c(c1)OCCO2 | -9.69
11 | O=C(NCCc1ccc(Cl)s1)NCc1nnc2n1CCC2 | -7.15
12 | CC(=O)N1CCC(C(=O)NCCN2CCCCC2)CC1 | -5.04
13 | Cc1c(Cl)cccc1S(=O)(=O)NCC(O)c1cccn1C (configuration not stated) | -5.15
14 | c1ccc2nc(NCC3(N4CCOCC4)CCSC3)cnc2c1 (configuration not stated) | 12.7
15 | Cc1cccc(CS(=O)(=O)NCc2nn(C)c3c2CCCC3)c1 | 2.37
16 | CN(C)C(=O)N1CCC2(CC1)CCN(Cc1ccccn1)C2=O | 2.05
17 | Cc1cc(CN(C)CCC(O)c2ccccc2)nn1C (configuration not stated) | -17.3
18 | Cc1nn(CN(CC2CCOC2)C2CC2)c(=O)c2ccccc12 (configuration not stated) | 4.77
19 | Cc1cc(Br)ccc1C(=O)Nc1c(C(N)=O)n[nH]c1C | -2.58
20 | Cn1c(C(F)(F)F)nn(CCNC(=O)c2ccccn2)c1=O | -1.4
21 | Fc1cnc(N2CCC3(CC2)CC(OCc2cccnc2)CO3)nc1 (configuration not stated) | 2.25
22 | CCCN(C1CCc2ccccc2C1)S(C)(=O)=O (configuration not stated) | 0.595
23 | Cc1noc(C)c1CCNc1nccc(CCC(F)(F)F)n1 | -158

Row | SMILES | cytotoxicity at 10 µM [%]
24 | CCOc1cc(C)nc(N2CCN(C(=O)c3cc(C)on3)CC2)n1 | -1.61
25 | COc1cccc(-n2cc(-c3ccnc(N[C@@H](CO)C(C)C)n3)cn2)c1 | -1.15
26 | O=C(c1ccc(F)c(F)c1)N1CCCCC1c1nc[nH]n1 (configuration not stated) | -7.47
27 | NC(=O)CS(=O)(=O)Cc1csc(-c2ccc(F)cc2)n1 | -4.95
28 | Cc1nc(C2CCN(Cc3ncc[nH]3)CC2)no1 | -28
29 | CN1Cc2cc(F)ccc2N(CC(O)C(F)(F)F)CCC1=O (configuration not stated) | 1.06
30 | CC(C)(C)C(=O)NCc1nccn1CCc1ccccc1 | 3.75
31 | Cc1c(Cn2ccnc2-c2cc(CN(C)C)cs2)cnn1C | -0.309
32 | O=C(Nc1ccc(F)cc1)N1CCC2(CCC(=O)N(C3CC3)C2)CC1 | 5.54
33 | CCCC(=O)NC1CCCN(c2cncc(Br)c2)C1 (configuration not stated) | -38.5
34 | CC(C)n1ncc2cc(NC(=O)N3CCC(CO)CC3)cnc21 | -14.5
35 | Cc1ccc2c(CC(=O)N(C)CCN(C)C)c(C)[nH]c2c1C | 8.42
36 | COCCN(Cc1cccnc1)S(=O)(=O)c1cc(C)ccc1F | 10.3
37 | CCCn1cc(C(=O)NC2CCN(CC(=O)NC3CC3)CC2)c(C)n1 | 2.29
38 | Cc1ccc(Br)c(S(=O)(=O)NCc2cnn(C)c2)c1 | 6.95
39 | Cc1cnn(CC2CCCN2CC(=O)Nc2nc(C)cs2)c1 (configuration not stated) | -6.26
40 | Cn1ncc2c(NCCn3cccc3)nc(C3CCCC3)nc21 | 3.07
41 | C[C@H]1C[C@H]2CN(C(=O)C3=CCCC3)CC[C@H]2O1 | 3.76
42 | CCc1cc(N(C)Cc2ccncn2)n2nccc2n1 | 3.61
43 | COc1ccc(N2CCC(NS(=O)(=O)N(C)C(C)C)CC2)cc1 | 6.62
44 | COc1ccc(Cn2cc(C(=O)N(C)Cc3ccn[nH]3)nn2)cc1 | 8.95
45 | CC(C)C(CCO)NC(=O)Nc1cc(F)ccc1-n1cccn1 (configuration not stated) | -4.06
46 | CCC(CC)CNC(=O)N(C)C(C)c1ccccn1 (configuration not stated) | -6.2

Row | SMILES | cytotoxicity at 10 µM [%]
47 | c1cc(CNCC2Cn3nncc3CO2)cs1 (configuration not stated) | 6.13
48 | N#Cc1ccc(OCC(O)CN2CCC(c3ccn[nH]3)CC2)cc1 (configuration not stated) | -3.33
49 | CC1=NOC(C(=O)N(C)CCCn2nc(C)cc2C)C1 (configuration not stated) | 3.53
50 | CCOC(=O)c1ccc(CNC(=O)c2ccncc2Cl)o1 | 6.93
51 | c1cncc(OC[C@]23COC[C@H]2CN(Cc2ccsc2)C3)c1 | 14.7
52 | O=C1CC(c2ccsc2)c2sc(C(=O)O)c(-c3ccccc3)c2N1 (configuration not stated) | 15.2
53 | Cc1ccnc(C2COCCN2C)n1 (configuration not stated) | 3.59
54 | CCc1nnc(Nc2cc(C)nc(C3CN(C(C)=O)CCO3)c2)s1 (configuration not stated) | 4.74
55 | Cc1cc2nc(SCC(=O)N3CCCC3)n(-c3ccccc3)c(=O)c2[nH]1 | -6.34
56 | NC(=O)CSc1nccc(-c2ccc3c(c2)OCO3)n1 | -7.38
57 | Cc1ccccc1-n1cc(C2=CCN(CCN3CCOCC3)CC2)cn1 | -5.06
58 | Cc1cc(C(=O)N2CCC[C@]3(C[C@H](OCC4CC4)CO3)C2)no1 | -78.8
59 | CC(Cn1cccn1)NC(=O)Nc1cccnc1 (configuration not stated) | -2.9
60 | Cc1ccc(CC(=O)N2CCOC(c3nc(C(C)(C)C)n[nH]3)C2)cn1 (configuration not stated) | -5.96
61 | OC1(Cn2ccnc2)CCN(C[C@]2(O)CCCN3CCCC[C@@H]32)CC1 | 0.805
62 | O=C(Nc1cccnc1N1CCCC1)C1CCS(=O)(=O)C1 (configuration not stated) | -13.1
63 | Cc1sc(NC(=O)CN(C)S(C)(=O)=O)c(C#N)c1C | 4.7
64 | COc1nn(C)cc1C(=O)N1CCC(c2nnc(-c3ccsc3)o2)CC1 | 8.08
65 | Cn1cc(CN2CCCC(CCCc3ccccn3)(C(N)=O)C2)cn1 (configuration not stated) | -24.5
66 | Cc1cccc(CN2CCc3ncnc(C4CC4)c3CC2)n1 | -158
67 | CCC1CN(C(=O)c2ccc(O)cn2)CCC(=O)N1Cc1ccccc1 (configuration not stated) | 8.5
68 | Cc1occc1CNc1ncccc1S(N)(=O)=O | -149
69 | CS(=O)(=O)NCCC1CN(Cc2ccccc2F)CCO1 (configuration not stated) | -7.31

Row | SMILES | cytotoxicity at 10 µM [%]
70 | CC(CC(=O)Nc1ncn(CC(=O)NCc2ccccc2)n1)C1CC1 (configuration not stated) | 7.12
71 | Cc1ccc(-c2c(-c3ccccc3)ncn2CCCN2CCOCC2)o1 | 6.23
72 | CC(C)(C)c1nnc(NCc2ccc(F)cc2)o1 | 6.88
73 | O=C(c1ccnc(NC2CC2)c1)N1CCCC1c1cccc(Br)c1 (configuration not stated) | -6.58
74 | Cn1c(=O)[nH]c(=O)c2c1nc1n2CC(c2ccc(Cl)cc2)O1 (configuration not stated) | -176
75 | CN(C)Cc1ccc(C(N)=O)cc1NC(=O)c1cccc(C#N)c1 | 1.12
76 | O=C1CCc2ccccc2N1CCCn1cnnn1 | 3.92
77 | O=C(NCc1ccccn1)[C@]12COC[C@H]1CN(Cc1ccccc1F)C2 | 6.81
78 | O=C(CCc1cn[nH]c1)N1C[C@@H](CN2CCOCC2)C[C@H](CO)C1 | 3.13
79 | CCc1nc(C#N)c(N2CCC(c3nc(-c4ccccc4)no3)CC2)o1 | 0.689
80 | Cn1c(CN2CCC(O)CC2)nnc1C1CCCN(C(=O)C2CNC2)C1 (configuration not stated) | 3.19
81 | Cc1nc(CN2CCN(C(C)c3nc(C4CC4)no3)CC2)oc1C (configuration not stated) | -5.95
82 | O=C(c1cc[nH]n1)N1CCc2ccc(S(=O)(=O)N3CCOCC3)cc2C1 | 5.18
83 | CCc1nsc(NC2CC(=O)N(C(C)(C)C)C2)n1 (configuration not stated) | 5.6
84 | Cc1c(C)n(CC(O)CN2CCC(O)CC2)c2c(Cl)cccc12 (configuration not stated) | -13.9
85 | O=C(CC1[C@H]2CN(Cc3ccc(F)cc3)C[C@@H]12)N1CCCC1 (some centres not stated) | -0.744
86 | COCCOCCC(=O)Nc1c(-c2ccc(F)cc2)ncn1C | -3.31
87 | CC(C)C(C)N(C)Cc1nnc(-c2ccco2)o1 (configuration not stated) | 2.65
88 | C=C(C)COc1ccc(C(CC(=O)OC)c2oc(C)cc(=O)c2O)cc1 (configuration not stated) | -9.24
89 | Cc1nc2ccccc2nc1CN1CCn2nc(CCC(=O)O)cc2C1 | -3.43
90 | Cc1ccc(-c2nc(C(=O)NCC3CCOC3)cs2)cc1 (configuration not stated) | -8.32
91 | CN(C)S(=O)(=O)N1CCC(Oc2cnccn2)CC1 | 1.65
92 | O=C(NCCCn1nc2ccccn2c1=O)NCc1ccccc1 | -16.1

Row | SMILES | cytotoxicity at 10 µM [%]
93 | Cc1nc(SC2CCN(c3sccc3C#N)C2=O)oc1C (configuration not stated) | -4.92
94 | Cn1cnnc1CNC(=O)c1ccc(Br)cc1O | -4.06
95 | CCC(CC)C(=O)NCC1(NC(C)c2ccccc2)CCOCC1 (configuration not stated) | 14.7
96 | CC(C)N1C[C@H](NC(=O)c2coc(COc3cccc(F)c3)n2)[C@@H](O)C1 | -145
97 | CC(C)(C)NC(=O)CCn1ncc2c(Cl)cccc21 | 7.25
98 | CC(C)c1nc(O)c2nnn(C[C@@H]3CCCN(Cc4ccsc4)C3)c2n1 | -4.6
99 | Cc1nc(CN2Cc3nccn3CC(CN3CCCC3)C2)cs1 (configuration not stated) | 2.43
100 | Cc1nc(CN(C)C2CCN(Cc3cccc4c3OCCO4)C2)no1 (configuration not stated) | -13.9
101 | O=C(c1c(O)cnc2ccccc12)N1CCN(CC(F)F)CC1 | -2.22
102 | CN(C)c1ncc2c(c1C(=O)O)CCN(Cc1ccco1)C2 | 3.57
103 | CC(C(=O)N1CCN(c2ccccc2)CC1)n1cc(Br)cn1 (configuration not stated) | 7.47
104 | CCOCC(O)CN1CCN(C(=O)c2cccc(OC)c2)CC1 (configuration not stated) | -0.874
105 | CN1CCCN(C(=O)c2nc3c(o2)CN(S(C)(=O)=O)C3)CC1 | -117
106 | Cc1nc(C(F)(F)F)nc(N2CCC3(CC2)CC(C(=O)O)N(C)C3)c1C (configuration not stated) | -4.14
107 | O=C1COC2(CCN(Cc3ccoc3)CC2)CN1c1ccccc1 | -122
108 | CN1CCCCC12CCN(C(=O)c1cccn1C)CC2 | 8.22
109 | COC1(CNC(=O)NCCOc2ccccc2)CCSC1 (configuration not stated) | -0.572
110 | CC(C(=O)NC1CC1)S(=O)(=O)Cc1nc(Cc2ccccc2)no1 (configuration not stated) | 5.42
111 | CN(Cc1ccccn1)C(=O)[C@]12COC[C@H]1CN(Cc1cnn(C)c1)C2 | -9.74
112 | CC(=O)N1N=C(c2ccccc2)OC1C(=O)N(C)Cc1ccccc1 (configuration not stated) | 2.37
